Compounds with a hit are over-represented: about 4.3% of the library has one in this group of screens.
OX1R antag-1: blocks the human orexin 1 receptor. O43613. CHO/OX1R cells, Fluo-8 calcium fluorescence, orexin A. inhibition, % at 5 µM. actives 0.43% (n = 330,000);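 active = inhibition above its plate's threshold, mean inhibition of all tested compounds on the plate plus 3 SD, cut at about 37% in these data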;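 note: 0% = orexin A challenge wells and 100% = SB-334867-A antagonist wells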
Target sequence (O43613 whole entry, looked up): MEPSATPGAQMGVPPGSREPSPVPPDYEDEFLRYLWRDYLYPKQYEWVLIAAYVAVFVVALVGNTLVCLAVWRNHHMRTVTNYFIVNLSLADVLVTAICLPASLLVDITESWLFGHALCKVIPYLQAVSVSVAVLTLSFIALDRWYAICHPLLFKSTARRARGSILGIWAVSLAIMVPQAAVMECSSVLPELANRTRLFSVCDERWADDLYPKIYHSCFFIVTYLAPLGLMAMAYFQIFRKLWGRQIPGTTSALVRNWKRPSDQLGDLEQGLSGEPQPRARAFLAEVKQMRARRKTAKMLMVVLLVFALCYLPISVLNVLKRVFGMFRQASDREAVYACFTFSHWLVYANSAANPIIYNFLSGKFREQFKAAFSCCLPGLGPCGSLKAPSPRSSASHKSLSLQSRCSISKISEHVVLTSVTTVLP
GalR3 antag: blocks the human galanin receptor 3; O60755; HEK293 GalR3-CNG cAMP membrane potential fluorescence; galR3 body fused to GalR1 C-terminus; inhibition, % at 3 µM; actives 0.44% (n = 360,000); AID 651719;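 active = inhibition above the screen-wide average plus 3 SD, cut at about 13% in these data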;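 note: forskolin and galanin both at EC90 stimulate the cells; cAMP rise reported by CNG channel membrane potential dye signal; 0% = forskolin plus galanin with DMSO and 100% = forskolin alone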
TAAR1 agonist: agonists of human TAAR1. actives 0.99% (n = 360,000). activation, % at 3 µM. Q96RJ0. AID 624467. CHO RD-HGA16 TAAR1, Fluo-8 calcium fluorescence; vehicle wells 0%, saturating PEA agonist 100%;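 active = activation above the mean activation of all test compounds in the run plus 3 SD, cut at about 38% in these data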
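Repeats: no replicates (n 1) | Material: CHO-derived RD-HGA16 cells with stable Gα16 and human TAAR1 | Technique: Kinetic Fluo-8 calcium fluorescence | Schedule: 17-24 h seeding, 75 min 37 °C dye, 30 min RT | Evaluation: % activation from peak over basal fluorescence ratio, DMSO-to-PEA scaled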
OX1R antag-2: OX1R (human) antagonism. O43613. OX1R-expressing cells, FRET antagonist read-out. inhibition, % at 6.6 µM. actives 1.8% (n = 330,000); in the data active = inhibition mostly above about 38%, no sharp cut-off; inactive = mostly below about 40%;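 note: 0% = agonist challenge alone and 100% = reference antagonist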
TAAR1 antag: human TAAR1 antagonism; actives 1.5% (n = 360,000); CHO RD-HGA16 TAAR1, Fluo-8 calcium fluorescence, antagonist; inhibition, % at 3 µM; Q96RJ0;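 active = inhibition above a per-plate cutoff, the mean inhibition of test compounds on that plate plus 3 SD, cut at about 49% in these data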;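 note: 0% = DMSO plus EC80 beta-PEA response and 100% = DMSO alone without agonist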
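Assay system: RD-HGA16 CHO cells with stable hTAAR1 and Gα16 / Reagent: EC80 β-phenethylamine stimulus / Doses: 3 µM, single point / Timing: dye loading 75 min at 37 °C, then 30 min room temperature / Measured by: Fluo-8 intracellular calcium dye fluorescence, real-time kinetic reads / Controls: vehicle wells and EC80 agonist wells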
CHO parental Ca: signal in parental CHO cells, OX1R antagonist counter-screen; parental CHO-K1, ATP-induced calcium, Fluo-8 fluorescence; inhibition, % at 5.6 µM; actives 0.63% (n = 330,000); AID 463079;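 active = inhibition above that plate's mean sample inhibition plus 3 SD, cut at about 26% in these data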;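 note: 0% = ATP-challenged DMSO wells and 100% = DMSO wells without ATP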
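Assay system: untransfected parental CHO cell line. Also added: ATP agonist challenge. Dosing: one dose, 5.6 µM nominal. Measured by: Fluo-8 fluorescence. Read-out: % inhibition. Benchmarks: ATP wells versus no-ATP DMSO wells. Repeats: no replicates.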
The depositor's hits bear a star; / = no result shown.

SMILES	OX1R antag-1	GalR3 antag	TAAR1 agonist	OX1R antag-2	TAAR1 antag	CHO parental Ca
CN(Cc1ccccc1)C(c1ccnc2ccccc12)c1nnnn1-c1ccc2c(c1)OCCO2 (stereo not drawn)	/	-8	2	/	23	/
CSc1ncnc2c1ccn2CC(=O)Nc1ccc(C)c(C)c1	-18	-8	43*	2	14	-11
O=C1OC(N2CCN(C(=O)C3CCCO3)CC2)c2ccccc21 (stereo not drawn)	7	0	15	-8	-11	7
Fc1cccc(-c2cc3nc4c(c(N5CCC6(CC5)OCCO6)n3n2)CCCC4)c1	-30	-2	3	30	0	1
COc1ccc(C2/C=C\CN(S(=O)(=O)c3ccc(C)cc3)CC(=O)N2Cc2ccc(F)cc2)cc1 (stereo not drawn)	-23	-5	0	20	-11	-22
Cc1cnc(NC(=O)c2ccc3ncsc3c2)s1	/	-6	1	/	4	/
CCCCN1C(=O)C(CC(=O)NCCCN(C)C)CC(C(=O)N(C)C)=C1C (stereo not drawn)	/	-5	2	/	4	/
COc1ccccc1CNc1nc(NCc2ccccc2OC)c2sccc2n1	/	-6	5	/	19	/
COC(=O)[C@@]12C[C@@H](CC(=O)NCCc3ccccc3OC)C(=O)N(Cc3ccccc3)C1=CCC(C)(C)C2	/	-8	11	/	-15	/
CCN(CC)C(=O)c1cccc(-c2csc(C(O)c3ccco3)n2)c1 (stereo not drawn)	/	-6	0	/	-23	/
O=C1CN(/N=C/c2ccc([N+](=O)[O-])o2)C(=O)N1	1	/	1	84*	-20	0
CC(C)OC(=O)c1c2c(n3ccccc13)C(=O)c1ccccc1C2=O	23	-7	40*	8	45	16
COc1cc(C2(c3ccc(O)c(OC)c3)C(=O)Nc3c(C)cc(Br)cc32)ccc1O	4	-2	31	5	51*	26
O=[N+]([O-])c1cc(Cl)cc(C2=NCCN2)c1	-7	-6	6	61*	-4	-5
CCc1ccc(N(CC(=O)N2CCCC2)S(C)(=O)=O)cc1	/	2	1	/	-4	/
Cc1ccc(C(=O)Nc2cccc(C(F)(F)F)c2)cc1Nc1cnccn1	-10	4	5	34	-6	-7
O=C(COC(=O)c1ccc([N+](=O)[O-])o1)NC1CCCC1	-1	0	2	32	-11	-10
c1ccc2nc3c(nc2c1)CCc1nonc1-3	7	-4	2	44*	16	-2
O=C(N/N=C/c1ccc([N+](=O)[O-])o1)c1ccncc1	9	-2	2	55*	0	-16
O=C(COc1ccc(Cl)cc1)OCc1ccc(Cl)cc1	/	-6	1	/	6	/
CCCCNC(=O)N(c1c(N)n(Cc2ccccc2)c(=O)[nH]c1=O)C1CCCC1	-7	-3	1	28	-16	-14
O=C1C2CCCCN2C(=O)N1CCCCN1CCN(c2ccccc2Oc2ccccc2)CC1 (stereo not drawn)	-35	-14	2	8	4	-33
Cn1c(O)c(N=NC(=O)CNC(=O)c2ccccc2)c2cc(Br)ccc21	-31	-7	-2	59	-8	-20
Cc1noc(C)c1NC(=O)N1C[C@H](O)COC[C@H]2O[C@@H](CC(=O)NCC3CCCCC3)CC[C@@H]21	/	-4	1	/	-22	/
COc1ccc(-c2cn3cc(C(=O)NN)ccc3n2)cc1	57*	-1	1	27	-7	54*
CC(C)COc1ccc(S(=O)(=O)NNC(=O)c2cc3ccccc3o2)cc1	26	-4	4	29	6	43*
O=C(N=C1N=C2C=CC(Br)=CN2Cc2ccccc21)c1ccc([N+](=O)[O-])cc1[N+](=O)[O-]	-18	1	-3	45*	-42	-3
CC(=O)Nc1cc(-c2ccccc2)cn2c(-c3cccc(C(C)=O)c3)cnc12	/	-9	-1	/	49*	/

Screening results as filed in PubChem BioAssay.
